Experiments:
[1] = molecular target: T1, Type-2 angiotensin II receptor (Rattus norvegicus, UniProt P35351); test: In vitro inhibitory activity against angiotensin II rat midbrain AT2 receptor using radioligand [125I]-Sar Ile-AII
T1 sequence (P35351 whole entry): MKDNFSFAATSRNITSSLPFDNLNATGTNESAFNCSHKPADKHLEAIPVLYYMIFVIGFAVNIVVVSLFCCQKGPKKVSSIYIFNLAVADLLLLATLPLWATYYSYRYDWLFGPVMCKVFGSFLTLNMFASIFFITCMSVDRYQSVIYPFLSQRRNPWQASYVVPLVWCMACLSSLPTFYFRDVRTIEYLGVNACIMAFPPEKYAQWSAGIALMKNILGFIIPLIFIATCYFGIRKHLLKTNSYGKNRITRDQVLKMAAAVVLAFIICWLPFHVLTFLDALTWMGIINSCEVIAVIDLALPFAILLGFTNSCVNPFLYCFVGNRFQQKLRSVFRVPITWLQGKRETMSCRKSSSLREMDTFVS
How it was run: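 Dithiothreitol ([…]) was added to the assay mixture to abolish residual AT1 binding. Tubes were run in duplicate, and IC50 came from nonlinear regression of displacement curves.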

[2] = molecular target: T2, Type-1 angiotensin II receptor (Oryctolagus cuniculus, UniProt P34976); test: In vitro inhibitory activity against angiotensin II rabbit aorta AT1 receptor using radioligand [125I]-Sar Ile-AII; format: tissue-based
T2 sequence (P34976 whole entry): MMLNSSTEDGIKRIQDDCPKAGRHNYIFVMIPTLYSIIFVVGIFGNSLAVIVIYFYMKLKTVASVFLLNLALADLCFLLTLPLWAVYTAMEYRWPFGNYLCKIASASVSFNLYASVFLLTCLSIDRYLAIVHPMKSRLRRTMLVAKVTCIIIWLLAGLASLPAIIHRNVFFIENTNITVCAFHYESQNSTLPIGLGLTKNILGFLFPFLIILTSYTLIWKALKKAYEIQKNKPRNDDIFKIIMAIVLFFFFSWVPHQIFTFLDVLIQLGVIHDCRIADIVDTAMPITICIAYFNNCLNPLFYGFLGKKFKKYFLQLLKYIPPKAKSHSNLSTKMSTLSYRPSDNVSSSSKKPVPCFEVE

SMILES | IC50 [1] [nM] | IC50 [2] [nM]
CCCCc1nn(-c2ccccc2Cl)c(=O)n1Cc1ccc(-c2ccccc2S(=O)(=O)NC(=O)C(F)(F)F)cc1 | 450 | –
CCCCc1nn(-c2ccccc2C(F)(F)F)c(=O)n1Cc1ccc(-c2ccccc2S(=O)(=O)NC(=O)NC(C)(C)C)cc1 | 130 | 2.6
CCCCc1nn(-c2ccccc2C(F)(F)F)c(=O)n1Cc1ccc(-c2ccccc2S(=O)(=O)NC(=O)c2ccsc2)cc1 | 300 | 5
CCCCc1nn(-c2ccccc2C(F)(F)F)c(=O)n1Cc1ccc(-c2ccccc2S(=O)(=O)NC(=O)C2CCCCC2)cc1 | 160 | 0.15
CCCCc1nn(-c2ccccc2C(F)(F)F)c(=O)n1Cc1ccc(-c2ccccc2S(=O)(=O)NC(=O)c2cc3ccccc3o2)cc1.CCOCC | – | 0.17
CCCCc1nn(-c2ccccc2C(F)(F)F)c(=O)n1Cc1ccc(-c2ccccc2S(=O)(=O)NC(=O)c2ccc(C(F)(F)F)cc2)cc1 | 1400 | 3.8
CCCCc1nn(-c2ccccc2C(F)(F)F)c(=O)n1Cc1ccc(-c2ccccc2S(=O)(=O)NC(=O)c2ccccc2Br)cc1 | 45 | 0.4
CCCCc1nn(-c2ccccc2C(F)(F)F)c(=O)n1Cc1ccc(-c2ccccc2S(=O)(=O)NC(=O)NC(C)C)cc1 | 300 | 1.1
CCCCc1nn(-c2ccccc2C(F)(F)F)c(=O)n1Cc1ccc(-c2ccccc2S(=O)(=O)NC(=O)c2ccccc2OC)cc1 | 72 | 0.41
CCCCc1nn(-c2ccccc2C(F)(F)F)c(=O)n1Cc1ccc(-c2ccccc2S(=O)(=O)NC(=O)Cc2ccccc2)cc1 | 240 | 1.6
CCCCc1nn(-c2ccccc2C(F)(F)F)c(=O)n1Cc1ccc(-c2ccccc2S(=O)(=O)NC(=O)c2sccc2C)cc1 | 80 | 0.81
CCCCc1nn(-c2ccccc2C(F)(F)F)c(=O)n1Cc1ccc(-c2ccccc2S(=O)(=O)NC(=O)CCC2CCCC2)cc1 | 720 | 1.2
CCCCc1nc(Cl)c(C(=O)O)n1Cc1ccc(-c2ccccc2-c2nn[nH]n2)cc1 [CARBOXYLIC ACID METABOLITE] | > 50000 | –
CCCCc1nn(-c2ccccc2C(F)(F)F)c(=O)n1Cc1ccc(-c2ccccc2S(=O)(=O)NC(=O)OCC)cc1 | 75 | 2.2
CCCCc1nn(-c2ccccc2C(F)(F)F)c(=O)n1Cc1ccc(-c2ccccc2S(=O)(=O)NC(=O)c2sccc2Br)cc1 | 43 | 0.72
CCCCc1nn(-c2ccccc2C(F)(F)F)c(=O)n1Cc1ccc(-c2ccccc2S(=O)(=O)NC(=O)c2ocnc2C)cc1 | 35 | 1.1
CCCCc1nn(-c2ccccc2C(F)(F)F)c(=O)n1Cc1ccc(-c2ccccc2S(=O)(=O)NC(=O)c2cccc(C(F)(F)F)c2)cc1 | 580 | 3.3
CCCCc1nn(-c2ccccc2C(F)(F)F)c(=O)n1Cc1ccc(-c2ccccc2S(=O)(=O)NC(=O)C(C)(C)C)cc1 | 160 | 1.3
CCCCc1nn(-c2ccccc2C(F)(F)F)c(=O)n1Cc1ccc(-c2ccccc2S(=O)(=O)NC(=O)c2ccc(Cl)cc2)cc1 | 520 | 1.2
CCCCc1nn(-c2ccccc2C(F)(F)F)c(=O)n1Cc1ccc(-c2ccccc2S(=O)(=O)NC(=O)c2ccoc2C)cc1 | 110 | 3
CCCCc1nn(-c2ccccc2C(F)(F)F)c(=O)n1Cc1ccc(-c2ccccc2S(=O)(=O)NC(=O)C(c2ccccc2)c2ccccc2)cc1 | 320 | 2.8
CCCCc1nn(-c2ccccc2C(F)(F)F)c(=O)n1Cc1ccc(-c2ccccc2S(=O)(=O)NC(=O)CCCC(=O)O)cc1 | 1500 | 5.5
CCCCc1nn(CC(C)(C)C)c(=O)n1Cc1ccc(-c2ccccc2S(=O)(=O)NC(=O)c2ccccc2)cc1 | 2300 | 3.3
CCCCc1nn(-c2ccccc2Cl)c(=O)n1Cc1ccc(-c2ccccc2S(=O)(=O)NC(C)(C)C)cc1 | 11000 | –
CCCCc1nn(-c2ccccc2Cl)c(=O)n1Cc1ccc(-c2ccccc2S(=O)(=O)NC(C)=O)cc1 | > 1000 | –
